# Test results from PubChem BioAssay AID623869 (Vanderbilt High Throughput Screening Facility, 2012).
# Out of some 2,100 compounds screened, about 75 (4%) were called active.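 Rule for the calls: active = calcium fluorescence trace judged by eye to show a response, as agonist, enhancer of the glutamate response, or inhibitor; inactive = trace judged by eye to show no response.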 The full list was thinned out, with actives kept by preference.
# Biological target: Metabotropic glutamate receptor 8 (Rattus norvegicus) (UniProt P70579)
# Assay: rat mGlu8 modulation via Gqi9 calcium signal, confirmation, counter-screen for GIRK activator project, cell-based, HEK293 rmGlu8, Gqi9 chimera, Fluo-4 calcium (AID 623869)
# Settings: HEK293 rmGlu8/Gqi9 calcium flux, Fluo-4 fluorescence; glutamate at EC20 added after compound
# Outline: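 Material: rat mGlu8 HEK-293 cells with transient Gqi9; medium: HEPES-buffered HBSS, pH 7.4; reagent: EC20 glutamate; dosing: one dose, 20 µM addition solution, 0.2% DMSO; incubation: compound 4 min before glutamate, then 2 min recording; measured by: Fluo-4 calcium fluorescence, 1 Hz; evaluation: F/F0 fluorescence traces judged visually for each well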
# Metabotropic glutamate receptor 8 (Rattus norvegicus), sequence (P70579 whole entry, looked up): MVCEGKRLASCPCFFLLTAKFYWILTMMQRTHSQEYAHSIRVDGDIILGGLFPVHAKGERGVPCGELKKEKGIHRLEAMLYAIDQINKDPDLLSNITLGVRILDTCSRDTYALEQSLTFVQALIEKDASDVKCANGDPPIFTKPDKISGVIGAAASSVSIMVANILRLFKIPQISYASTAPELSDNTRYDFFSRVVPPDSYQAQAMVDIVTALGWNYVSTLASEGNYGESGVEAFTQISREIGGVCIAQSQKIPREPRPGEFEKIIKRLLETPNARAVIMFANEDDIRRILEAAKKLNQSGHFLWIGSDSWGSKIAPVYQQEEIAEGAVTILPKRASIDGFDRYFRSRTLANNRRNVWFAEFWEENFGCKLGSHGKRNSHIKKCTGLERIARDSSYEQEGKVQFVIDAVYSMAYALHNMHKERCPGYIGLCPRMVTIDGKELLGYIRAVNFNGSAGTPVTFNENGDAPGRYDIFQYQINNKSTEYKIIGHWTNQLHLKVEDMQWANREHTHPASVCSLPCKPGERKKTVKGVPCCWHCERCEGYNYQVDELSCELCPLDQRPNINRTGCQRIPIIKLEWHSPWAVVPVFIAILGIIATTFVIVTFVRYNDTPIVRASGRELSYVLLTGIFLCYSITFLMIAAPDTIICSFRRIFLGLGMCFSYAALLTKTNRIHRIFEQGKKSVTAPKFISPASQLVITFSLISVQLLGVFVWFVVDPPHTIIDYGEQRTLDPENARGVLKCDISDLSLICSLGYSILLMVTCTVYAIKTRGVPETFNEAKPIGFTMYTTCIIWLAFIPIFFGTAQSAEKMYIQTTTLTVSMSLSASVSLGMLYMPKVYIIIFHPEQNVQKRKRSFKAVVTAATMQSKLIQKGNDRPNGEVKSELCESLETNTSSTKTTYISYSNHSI
row,Structure (SMILES),outcome
1,O=S(=O)(Nc1nc(-c2sccc2Cl)cs1)c1cc(Cl)ccc1Cl,active; -1
2,COC(=O)c1ccc(CSc2ccc3nnc(-c4ccccc4)n3n2)o1,active; 2
3,CC(Nc1ccc(Br)cn1)c1cc(Cl)ccc1O (stereo not given),inactive; 0
4,COC(=O)c1sc(NC(=S)NC(=O)c2ccccc2Cl)nc1C,inactive; 0
5,C=CCNC(=S)Nc1nc2c(cc1C(=O)OCC)CCCC2,active; 2
6,CCCN(CCC)C(=S)NC(=O)c1ccc(Cl)cc1Cl,inactive; 0
7,O=C(COc1ccccc1)NC(=S)N1CCc2ccccc21,inactive; 0
8,FC(F)(F)Oc1ccc(NC(=S)NCc2ccccc2)cc1,inactive; 4
9,Cc1cccc(C(=O)NNC(=O)C(=O)NC(C)(C)C)c1,inactive; 0
10,O=C(NN=c1c(=O)c2ccccc2c1=O)c1ccccc1,inactive; 0
11,O=C(NC(NC(=S)Nc1ccc(Cl)cc1Cl)C(Cl)(Cl)Cl)c1cccc([N+](=O)[O-])c1 (stereo not given),inactive; 4
12,O=C(c1cc2nc(-c3ccccc3)cc(-c3ccccc3)n2n1)N1CCN(C(=O)c2ccco2)CC1,inactive; 0
13,COC(=O)c1sccc1NC(=O)CSc1ccccc1NS(=O)(=O)c1cc(Cl)ccc1Cl,inactive; 0
14,CC(C)Sc1nc2c(c(=O)[nH]1)C(c1cccs1)C1=C(CC(C)(C)CC1=O)N2 (stereo not given),inactive; 0
15,COC(=O)c1ccccc1NC(=O)Nc1cnccn1,inactive; 0
16,COc1ccc(NC(=S)Nc2ccc(OCc3ccccc3)cc2)cc1OC,inactive; 0
17,O=C(N/N=C\c1ccc(Cl)s1)c1cccs1,inactive; 0
18,C=CCNC(=S)Nc1sc2c(c1C(=O)OCC)CC(C)(CC)OC2 (stereo not given),inactive; 0
19,CCc1cccc(NC(=O)CSC2=NS(=O)(=O)c3ccccc32)c1,inactive; 0
20,CCOC(=O)c1c(NC(=O)CSc2nnc(-c3ccncc3)n2Cc2ccco2)sc(C(C)=O)c1C,inactive; 0
21,CCCN(CCC)CCCNC(=O)c1cc2c(=O)n(C)c3ccccc3c2n1C,inactive; 0
22,C=CCn1c(=S)[nH]c2ccc(Br)cc2c1=O,inactive; 0
23,Cc1cccc(NC(=S)NC(=O)c2ccco2)n1,inactive; 0
24,COc1ccc2nc(N3C(=O)/C(=C/c4ccccc4)NC3=S)sc2c1,inactive; 0

row,Structure (SMILES),outcome
1,O=C(NCc1ccccc1)c1ccc2c(=O)n(CCCN3CCCC3=O)c(=S)[nH]c2c1,active; -1
2,C=CCn1c(O)c(N=NC(=O)OC(C)(C)C)c2ccccc21,inactive; 0
3,CC1Cc2ccccc2N1C(=S)NC(=O)c1ccc(Cl)cc1Cl (stereo not given),inactive; 0
4,COc1ccccc1C(=O)N1c2ccccc2Sc2ccccc21,inactive; 0
5,O=C1NC(=S)S/C1=C\c1ccc(SCc2ccccc2)o1,inactive; 0
6,O=S(=O)(c1ccc(-c2nnc(SCc3nnc(-c4ccccc4)o3)o2)cc1)N1CCCC1,inactive; 0
7,O=C1OCCC1Sc1nc2cc(Cl)ccc2n1Cc1ccccc1 (stereo not given),active; 2
8,CCOc1ccc(-c2nnc(NC(=O)c3ccc(OCC(C)C)c(OC)c3)o2)cc1,inactive; 0
9,CC(C)(C)NC(=O)C(c1ccncc1)N(C(=O)c1csnn1)c1ccccc1 (stereo not given),active; -1
10,Cc1cc(NC(=O)CSc2nc3ccccc3c(=O)n2Cc2ccccc2)no1,inactive; 0
11,CCC(Sc1ccc2nnc(-c3ccc(F)cc3)n2n1)C(=O)OC (stereo not given),inactive; 0
12,Cc1nc(SC2CCOC2=O)c2c(C)c(C)sc2n1 (stereo not given),inactive; 0
13,CCOC(=O)c1c2n(c3c(NCc4ccccc4)ncnc13)CCCC2,inactive; 0
14,CC(C)C(=O)Nc1ccccc1N1CCN(C(=O)c2ccccc2)CC1,inactive; 0
15,CCOC(=O)c1c(NC(=S)NC)sc2c1CC(C)(C)SC2,inactive; 0
16,Cc1ccc2nc(-c3ccc(O)cc3)c(Nc3ccc4c(c3)OCCO4)n2c1,inactive; -1
17,Cc1ccc(C(=O)NNC(=S)NC(=O)c2ccc(Cl)cc2Cl)cc1,inactive; 4
18,COC(=O)c1ccc(NS(=O)(=O)c2ccc(SC)cc2)cc1,inactive; 0
19,COc1cc(NC(=O)C(=O)NNC(=O)C2CCCCC2)c(OC)cc1Cl,inactive; 0
20,Oc1c(C=NCc2ccncc2)sc2ccccc12,active; 2
21,CC(C)COn1c(=S)[nH]c2ccccc2c1=O,inactive; 0
22,O=C(NC(=S)NCCc1ccccc1)c1ccco1,inactive; 0
23,O=C(Nc1nnc(-c2ccc(Cl)cc2)o1)c1nc2ccccc2s1,inactive; 0
24,COc1cc(/C=C2\S/C(=N/S(=O)(=O)c3ccc(C)cc3)NC2=O)c([N+](=O)[O-])cc1OC,active; 2

row,Structure (SMILES),outcome
1,O=C1CN(C(=O)CSc2nc3cc(Cl)ccc3c(=O)n2Cc2ccccc2)c2ccccc2N1,inactive; 0
2,COc1ccc(C(=O)NC(=S)NNC(=O)CCc2ccccc2)cc1,active; 1
3,CCCCOC(=S)NC(=O)c1sc2ccccc2c1Cl,inactive; 0
4,CC(C)CNC(=S)Nc1ccc(Oc2ccccc2)cc1,active; 2
5,Cn1c(=O)c2c(nc(-n3ccnc3)n2Cc2ccccc2)n(C)c1=O,inactive; 0
6,CCC(C)n1c(=S)[nH]c2c(sc3ccc([N+](=O)[O-])cc32)c1=O (stereo not given),inactive; 4
7,Cc1ccc(OCC(=O)NNC(=O)C(=O)NC(C)(C)C)cc1,inactive; 0
8,CN(C)S(=O)(=O)c1cccc(NC(=S)Nc2ccc(Cl)cc2Cl)c1,inactive; 4
9,C/C(=N\NC(=O)c1cccc(F)c1)c1ccc(Br)s1,active; 1
10,O=C(O)c1ccccc1C(=O)Nc1ccc(-c2csc(-c3ccccc3)n2)cc1,active; 1
11,CCOC(=O)Cc1csc(NC(=S)NC(=O)c2ccccc2C)n1,inactive; 0
12,CCCN(CCC)C(=S)NC(=O)c1ccc(-c2ccccc2)cc1,inactive; 0
13,CCC(=O)N1CCN(c2ccccc2NC(=O)COc2cccc(C)c2)CC1,inactive; 0
14,O=C(Nc1nncs1)c1ccccc1NS(=O)(=O)c1cccs1,inactive; 0
15,CC(=O)c1cccc(NC(=S)NC(=O)c2cccc(C)c2)c1,inactive; 0
16,Cc1ccc(OCC(=O)NNC(=O)C(C)Sc2ncnc3sc(C)c(C)c23)cc1 (stereo not given),inactive; 0
17,Cc1cccc(C(=O)NC(=S)NNC(=O)c2ccccc2Cl)c1,active; 1
18,COc1ccc(-c2nnc(NC(=O)c3ccc(F)cc3)o2)cc1,inactive; 0
19,O=C(NC(=S)Nc1ccccc1)c1cc(-c2ccccc2)nc2ccccc12,inactive; 0
20,O=C1c2ccccc2NC(c2ccc(-c3ccc(Br)cc3)o2)N1O (stereo not given),inactive; 0
21,CCCCN(CCCC)C(=S)NC(=O)c1ccccc1Cl,inactive; 0
22,O=C(N/N=C/c1ccccn1)c1ccc(Br)cc1,inactive; 0
